Bioassay records from PubChem BioAssay.
This is a sample that favours compounds with a hit; in the whole collection about 2.2% have one here.
NadD inh: inhibitors of S. aureus NadD, primary screen, biochemical, colorimetric, uHTS; purified NadD enzyme, colorimetric absorbance read-out; inhibition, % at 20 µM; hit rate 0.78% among 360,000; AID 602399, 2012; in the data active means inhibition above about 26%
ARFGAP1 inhibitor: inhibitors of rat ARFGAP1 GAP activity, primary screen, biochemical, fluorescence polarization, GDP tracer | hit rate 0.26% among 360,000 | Arfgap1-stimulated ARF1 GTP hydrolysis, GDP FP detection | ADP-ribosylation factor GTPase-activating protein 1 (Rattus norvegicus), Q62848 | inhibition, % at 16.5 µM;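 active means inhibition above a per-plate limit, mean inhibition of low control wells plus 3 SD, cut at about 25% in these data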;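 further: 0% = DMSO wells with enzyme and 100% = wells lacking Arfgap1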
Target sequence (Q62848 1-136 limits assumed): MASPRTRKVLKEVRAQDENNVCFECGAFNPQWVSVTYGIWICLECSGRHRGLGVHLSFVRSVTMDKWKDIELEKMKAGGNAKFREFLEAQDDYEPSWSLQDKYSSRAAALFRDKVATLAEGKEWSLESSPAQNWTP
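Assay system: purified rat His6-Arfgap1 residues 1-136 (GAP domain); Reagent: human Δ17 ARF1 bound to GTP; Dosing: 16.5 µM single point, 1.26% DMSO; Times: GTP hydrolysis reaction 2 h at 25 °C; Signal: FP, GDP Alexa 633 tracer displaced from anti-GDP antibody, 620/688 nm; Measure: % inhibition from polarization.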
rCAG RNA binder: binders of r(CAG) RNA repeats, primary screen, biochemical, fluorescence | r(CAG) RNA repeat, TO-PRO-1 dye displacement fluorescence | inhibition, % at 3 µM | hit rate 1.3% among 370,000 | AID 651821, 2012;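 active means inhibition above the plate cutoff, the mean of all test compounds on that plate plus 3 SD, cut at about 35% in these data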;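 further: 0% = DMSO alone and 100% = 100 µM mitoxantrone as full dye displacement; higher means more dye released from RNA so lower well fluorescence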
ASAP1 inh: inhibitors of human ASAP1 ArfGAP activity, primary screen, biochemical, fluorescence polarization; Arf-GAP with SH3 domain, ANK repeat and PH domain-containing protein 1 (Homo sapiens), …; ASAP1-stimulated ARF1 GTP hydrolysis, GDP FP detection; inhibition, % at 16.5 µM; hit rate 0.19% among 360,000; in the data active means inhibition above about 25%;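 further: 0% = vehicle with enzyme and substrate and 100% = no enzyme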
Target sequence (Q9ULH1 325-724 limits assumed): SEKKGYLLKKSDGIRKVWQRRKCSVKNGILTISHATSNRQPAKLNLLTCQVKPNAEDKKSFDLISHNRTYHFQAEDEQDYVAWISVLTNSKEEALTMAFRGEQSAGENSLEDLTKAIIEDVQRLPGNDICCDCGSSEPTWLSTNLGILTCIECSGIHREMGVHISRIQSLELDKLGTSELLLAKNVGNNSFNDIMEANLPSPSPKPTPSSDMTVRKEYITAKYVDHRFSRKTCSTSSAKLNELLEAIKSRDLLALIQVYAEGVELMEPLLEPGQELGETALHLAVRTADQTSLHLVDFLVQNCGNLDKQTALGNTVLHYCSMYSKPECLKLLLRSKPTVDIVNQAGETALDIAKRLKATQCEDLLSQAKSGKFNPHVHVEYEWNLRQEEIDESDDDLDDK
NadD conf: inhibitors of S. aureus NadD, confirmation, biochemical, colorimetric, single concentration; shares compounds with NadD inh; purified S. aureus NadD, colorimetric enzyme assay; inhibition, % at 20 µM; hit rate 13% among 2,000; AID 624309, 2012; in the data active means inhibition mostly above about 42%, no sharp cut-off; inactive means mostly below about 42%
rCAG bind conf: small molecules binding CAG repeat RNA – biochemical, fluorescence, confirmation | shares compounds with rCAG RNA binder | r(CAG) RNA repeat, TO-PRO-1 dye displacement fluorescence | inhibition, % at 3 µM | hit rate 70% among 4,300;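 active means inhibition above a per-plate cutoff, the mean inhibition of sample wells plus 3 SD, cut at about 35% in these data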;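 further: loss of TO-PRO-1 fluorescence as compound displaces dye from 1x1 AA loop RNA; 0% = DMSO only wells and 100% = 100 µM mitoxantrone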
DNA CAG counter: displacement of TO-PRO-1 from CAG DNA duplex, counter-screen for rCAG RNA repeat binder project, biochemical, fluorescence, TO-PRO-1 dye, d(CAG) DNA oligo; shares compounds with rCAG RNA binder; d(CAG) DNA oligo TO-PRO-1 dye displacement; inhibition, % at 3 µM; hit rate 94% among 4,300;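 active means inhibition above its plate's cutoff, the mean test-well inhibition plus 3 SD, cut at about 4.8% in these data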;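 further: 0% = DNA dye mix with DMSO and 100% = 100 µM mitoxantrone; hits displace the dye from DNA and so lower well fluorescence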
The depositor's hits bear a star.

How did CCOC(=O)C1=C(C)Nc2ccccc2N/C1=N\S(=O)(=O)c1cc(C(=O)O)ccc1Cl do in these assays?
NadD inh: 2; ARFGAP1 inhibitor: 5; rCAG RNA binder: 10; ASAP1 inh: 3

How did O=C(CN1c2ccccc2Sc2ccccc21)NNC(=S)Nc1ccc(Cl)cc1Cl do in these assays?
NadD inh: 37*; ARFGAP1 inhibitor: 13; rCAG RNA binder: 64*; ASAP1 inh: 3; NadD conf: 51*; rCAG bind conf: 60*; DNA CAG counter: 34*

Results for COc1cccc(=O)c2c(C)n(CC(=O)c3ccccc3)c(C)c12 ?
NadD inh: 45*; ARFGAP1 inhibitor: 0; rCAG RNA binder: 37*; ASAP1 inh: -1; NadD conf: 25; rCAG bind conf: 33; DNA CAG counter: 17*

Results for COC(=O)c1ccc2c(c1)NC(=O)C1CCCN21 (centres undefined) ?
NadD inh: 3

How did Cc1cccc2sc(NNC(=O)c3ccc(S(=O)(=O)N4CCc5ccccc5C4)cc3)nc12 do in these assays?
NadD inh: 38*; ARFGAP1 inhibitor: 6; rCAG RNA binder: 54*; ASAP1 inh: 4; NadD conf: 51*; rCAG bind conf: 59*; DNA CAG counter: 30*

Results for Cc1ccc(S(=O)(=O)Nc2ccccc2C(=O)Nc2nc(-c3ccc(F)cc3)cs2)cc1 ?
NadD inh: 32*; ARFGAP1 inhibitor: 16; rCAG RNA binder: 89*; ASAP1 inh: 11; NadD conf: 48*; rCAG bind conf: 93*; DNA CAG counter: 81*

How did CC(C)C[C@@H](CN1CCC[C@@H]1CN1C(=S)NC[C@@H]1Cc1ccccc1)N1C[C@H](Cc2ccc(O)cc2)N(CC2CCCCC2)C1=S do in these assays?
NadD inh: -2; ARFGAP1 inhibitor: 7; rCAG RNA binder: 10; ASAP1 inh: -13

What do the screens show for `C[C@@H]1CN([C@@H](C)CO)C(=O)CCCn2cc(nn2)CO[C@H]1CN(C)C(=O)c1ccc(N2CCN(C)CC2)cc1`?
ARFGAP1 inhibitor: 0; rCAG RNA binder: -1; ASAP1 inh: 7

What do the screens show for `O=C(Cc1ccc(F)cc1)N/N=C/c1ccc(-c2ccc(Cl)c(C(=O)O)c2)o1`?
NadD inh: 2; ARFGAP1 inhibitor: 5; rCAG RNA binder: 2; ASAP1 inh: -17

How did Nc1ncnc2oc(-c3ccco3)c(-c3ccco3)c12 do in these assays?
NadD inh: 54*; ARFGAP1 inhibitor: -12; rCAG RNA binder: 68*; ASAP1 inh: 7; NadD conf: 27; rCAG bind conf: 27; DNA CAG counter: 16*

How did O=C(NC(=S)Nc1ccccc1N1CCCC1)c1ccccc1[N+](=O)[O-] do in these assays?
NadD inh: 7; ARFGAP1 inhibitor: 3; rCAG RNA binder: 0; ASAP1 inh: 1

How did CCOC(=O)c1nn(-c2ccccc2)c(=O)c2c(N)scc12 do in these assays?
NadD inh: 2; ARFGAP1 inhibitor: -24; rCAG RNA binder: 4; ASAP1 inh: 2

Results for CCOC(=O)c1sc2nc(-c3ccco3)c3c(c2c1N)CC(C)(C)OC3 ?
NadD inh: 32*; ARFGAP1 inhibitor: -14; rCAG RNA binder: 51*; ASAP1 inh: -12; NadD conf: 10; rCAG bind conf: 35*; DNA CAG counter: 14*

Results for CCn1c2ccccc2c2cc(NC(=O)COC(=O)c3ccc(NC(=O)CC#N)cc3)ccc21 ?
NadD inh: 64*; ARFGAP1 inhibitor: 9; rCAG RNA binder: 47*; ASAP1 inh: 3; NadD conf: 40; rCAG bind conf: 35*; DNA CAG counter: 21*

How did CCOC(=O)C1=C(N)n2c(s/c(=C/c3ccco3)c2=O)=C(C(=O)OC)C1c1ccco1 (centres undefined) do in these assays?
NadD inh: 31*; ARFGAP1 inhibitor: 2; rCAG RNA binder: 57*; ASAP1 inh: -2; NadD conf: 2; rCAG bind conf: 24; DNA CAG counter: 14*

Results for Cc1cc(C)nc(SCc2ccc(C(=O)N/N=C/c3cccc(O)c3O)cc2)n1 ?
NadD inh: 24; ARFGAP1 inhibitor: 6; rCAG RNA binder: 24; ASAP1 inh: 7

Results for CCn1c2ccccc2c2cc(NC(=O)COC(=O)c3cc(S(N)(=O)=O)c(Cl)cc3Cl)ccc21 ?
NadD inh: 41*; ARFGAP1 inhibitor: 2; rCAG RNA binder: 36*; ASAP1 inh: 10; NadD conf: 26; rCAG bind conf: 32; DNA CAG counter: 17*

How did Cc1ccc2oc(-c3cccc(NC(=S)NC(=O)/C=C/c4ccco4)c3)nc2c1 do in these assays?
NadD inh: 32*; ARFGAP1 inhibitor: 7; rCAG RNA binder: 37*; ASAP1 inh: -1; NadD conf: -8; rCAG bind conf: 17; DNA CAG counter: 9.8*

How did Cc1ccc2nc(SCC(=O)c3cc(C)n(C)c3C)[nH]c2c1 do in these assays?
NadD inh: -3; ARFGAP1 inhibitor: 0; rCAG RNA binder: 7; ASAP1 inh: 7

Results for O=C(CCN1C(=O)/C(=C/c2ccc(Cl)cc2)SC1=S)Nc1ccc(C(=O)O)cc1 ?
NadD inh: 25; ARFGAP1 inhibitor: 5; rCAG RNA binder: 4; ASAP1 inh: -2

What do the screens show for `O=C(OCc1ccccc1)N1CCC2CC1c1ccc(/C=C/CCCCl)cc12` (centres undefined)?
NadD inh: 9; ARFGAP1 inhibitor: -6; rCAG RNA binder: 9; ASAP1 inh: -3

How did Cn1c(N)c(C(=O)COC(=O)c2cc(-c3ccco3)nc3ccccc23)c(=O)n(C)c1=O do in these assays?
NadD inh: 59*; ARFGAP1 inhibitor: -10; rCAG RNA binder: 49*; ASAP1 inh: -4; NadD conf: 74*; rCAG bind conf: 45*; DNA CAG counter: 20*

Results for O=C(O)CC/C(=C/c1cccc(NC(=O)c2ccccc2Cl)c1)c1nc2ccccc2s1 ?
NadD inh: 47*; ARFGAP1 inhibitor: 2; rCAG RNA binder: 71*; ASAP1 inh: 8; NadD conf: 40; rCAG bind conf: 75*; DNA CAG counter: 40*
